Assay results reported in ChEMBL document CHEMBL1131828, “Synthesis and biological evaluation of a new class of vaccine adjuvants: aminoalkyl glucosaminide 4-phosphates (AGPs)” (1999).
In brackets after ≈: the same amount, converted by molar mass.

Legend:
Type in all cases: functional
Mus musculus [1] = organism: Mus musculus; assay: Ability to enhance antibody response to tetanus toxoid vaccine, IgG1
In short: (§1)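 Mice were immunized with tetanus toxoid in an oil-water emulsion with test article, then boosted 21 days after the primary dose. Serum was taken 14 days after the second injection and assayed by ELISA. Values are test titers divided by the titer of controls given oil-water vehicle with tetanus toxoid only.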

Oryctolagus cuniculus = organism: Oryctolagus cuniculus; assay: Minimum pyrogenic dose was determined for Febrile response in a standard 3-rabbit USP pyrogen test by injecting compound in the marginal ear vein
In short: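 Test article dissolved in EtOH, then diluted with D5W to the desired concentrations just before injection. The minimal pyrogenic dose is the dose at which the summed temperature rise over the three rabbits reaches at least 1.2 °C.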

Mus musculus [2] = organism: Mus musculus; assay: Ability to enhance antibody response to tetanus toxoid vaccine, IgG2b; in short: as §1
Mus musculus [3] = organism: Mus musculus; assay: Percent of cytotoxicity was determined for augment vaccine-induced CTL's against EG.7-ova target cells in two separate murine models
In short: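 C57BL/6 (H-2b) mice, 6 per group, were immunized on days 0 and 14 with a 2.5% oil-water emulsion containing 25 µg ovalbumin plus test article. On day 21, spleens were tested for ovalbumin-specific CTL against 51Cr-labeled E.G7-ova target cells, an ovalbumin-transfected line. Read-out was percent specific lysis.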

Mus musculus [4] = organism: Mus musculus; assay: Ability to enhance antibody response to tetanus toxoid vaccine, total Immunoglobulin (Ig); in short: as §1
Mus musculus [5] = organism: Mus musculus; assay: Half-maximal response in vitro using peritoneal exudate cells from Propionibacterium acnes-primed mice; conditions: read-out: ED50 (the source's name)
Mus musculus [6] = organism: Mus musculus; assay: Ability to enhance antibody response to tetanus toxoid vaccine, IgG2a; in short: as §1
Homo sapiens [7] = organism: Homo sapiens; assay: Relative ex vivo induction of IL1-beta in human whole blood stimulated with 10 ug/mL
In short: (§2)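 Human whole blood was stimulated with sample, and cell-associated TNF-α and IL-1β were measured by sandwich ELISA. Relative induction below 0.05 was scored as not detected.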

Homo sapiens [8] = organism: Homo sapiens; assay: Relative ex vivo induction of TNF-alpha in human whole blood stimulated with 10 ug/mL; in short: as §2

SMILES	Response (Mus musculus [1])	Dose (Oryctolagus cuniculus) [µg/kg]	Response (Mus musculus [2])	Cytotoxicity (Mus musculus [3]) [%]	Response (Mus musculus [4])	EC50 (Mus musculus [5]) [ng/mL]	Response (Mus musculus [6])	Cytokine induction (Homo sapiens [7])	Cytokine induction (Homo sapiens [8])
CCCCCCCCCCCCCC(=O)O[C@H](CCCCCCCCCCC)CC(=O)N[C@@H](CO)CO[C@@H]1OC(CO)[C@H](OP(=O)(O)O)C(OC(=O)C[C@@H](CCCCCCCCCCC)OC(=O)CCCCCCCCCCCCC)[C@@H]1NC(=O)C[C@@H](CCCCCCCCCCC)OC(=O)CCCCCCCCCCCCC (some centres undefined)	3.4	>10	2.4	34	4	150 (≈ 91.3 nM)	3.8		
CCCCCCCCCCC[C@H](CC(=O)N[C@H](CO[C@@H]1OC(CO)[C@H](OP(=O)(O)O)C(OC(=O)C[C@@H](CCCCCCCCCCC)OC(=O)CCCCCCCCC)[C@@H]1NC(=O)C[C@@H](CCCCCCCCCCC)OC(=O)CCCCCCCCC)C(=O)O)OC(=O)CCCCCCCCC (some centres undefined)		<2.5				0.3 (≈ 0.202 nM)		0.6	1.5
CCCCCCCCCCCCCC(=O)O[C@H](CCCCCCCCCCC)CC(=O)N[C@H](CO)CO[C@@H]1OC(CO)[C@H](OP(=O)(O)O)C(OC(=O)C[C@@H](CCCCCCCCCCC)OC(=O)CCCCCCCCCCCCC)[C@@H]1NC(=O)C[C@@H](CCCCCCCCCCC)OC(=O)CCCCCCCCCCCCC (some centres undefined)	2.2	10	1.6	21	3.8	9 (≈ 5.48 nM)	4.3	4.9	3.5
CCCCCCCCCCC[C@H](CC(=O)N[C@@H](CO[C@@H]1OC(CO)[C@H](OP(=O)(O)O)C(OC(=O)C[C@@H](CCCCCCCCCCC)OC(=O)CCCCCCCCC)[C@@H]1NC(=O)C[C@@H](CCCCCCCCCCC)OC(=O)CCCCCCCCC)C(=O)O)OC(=O)CCCCCCCCC (some centres undefined)	4.2	<0.06	2.8	58	18.9	0.06 (≈ 0.0403 nM)	6.8	23	>6
CCCCCCCCCCCCCCCC(=O)O[C@H](CCCCCCCCCCC)CC(=O)N[C@H]1[C@@H](O)[C@H](O)[C@H](CO[C@@H]2O[C@@H](CO)[C@@H](OP(=O)(O)O)[C@H](OC(=O)C[C@@H](CCCCCCCCCCC)OC(=O)CCCCCCCCCCCCC)[C@@H]2NC(=O)C[C@@H](CCCCCCCCCCC)OC(=O)CCCCCCCCCCC)O[C@H]1O		10		31		14 (≈ 8.09 nM)		0.7	1.2
CCCCCCCCCCC[C@H](CC(=O)NCCO[C@@H]1OC(CO)[C@H](OP(=O)(O)O)C(OC(=O)C[C@@H](CCCCCCCCCCC)OC(=O)CCCCCCCCC)[C@@H]1NC(=O)C[C@@H](CCCCCCCCCCC)OC(=O)CCCCCCCCC)OC(=O)CCCCCCCCC (some centres undefined)		10		36		0.5 (≈ 0.346 nM)		1.9	1.3
CCCCCCCCCCCCCC(=O)O[C@H](CCCCCCCCCCC)CC(=O)NC(CO[C@@H]1OC(CO)[C@H](OP(=O)(O)O)C(OC(=O)C[C@@H](CCCCCCCCCCC)OC(=O)CCCCCCCCCCCCC)[C@@H]1NC(=O)C[C@@H](CCCCCCCCCCC)OC(=O)CCCCCCCCCCCCC)C(=O)O (some centres undefined)	1.9	0.6	0.9	14	3.6	3 (≈ 1.81 nM)	2.1	4.8	1.7
CCCCCCCCCCC[C@H](CC(=O)NC(CO[C@@H]1OC(CO)[C@H](OP(=O)(O)O)C(OC(=O)C[C@@H](CCCCCCCCCCC)OC(=O)CCCCC)[C@@H]1NC(=O)C[C@@H](CCCCCCCCCCC)OC(=O)CCCCC)C(=O)O)OC(=O)CCCCC (some centres undefined)	1.3	<2.5	0.9		1.1	> 10000	0.3		
CCCCCCCCCCC[C@H](CC(=O)NC(CO[C@@H]1OC(CO)[C@H](OP(=O)(O)O)C(OC(=O)C[C@@H](CCCCCCCCCCC)OC(=O)CCCCC)[C@@H]1NC(=O)C[C@@H](CCCCCCCCCCC)OC(=O)CCCCC)C(N)=O)OC(=O)CCCCC (some centres undefined)		>10				> 10000			
CCCCCCCCCCCCCC(=O)O[C@H](CCCCCCCCCCC)CC(=O)NC(CO[C@@H]1OC(CO)[C@H](OP(=O)(O)O)C(OC(=O)C[C@@H](CCCCCCCCCCC)OC(=O)CCCCCCCCCCCCC)[C@@H]1NC(=O)C[C@@H](CCCCCCCCCCC)OC(=O)CCCCCCCCCCCCC)C(=O)OC (some centres undefined)		10				67 (≈ 40.1 nM)		1.1	1.1
CCCCCCCCCCC[C@H](CC(=O)NCCO[C@@H]1OC(CO)[C@H](OP(=O)(O)O)C(OC(=O)C[C@@H](CCCCCCCCCCC)OC(=O)CCCCC)[C@@H]1NC(=O)C[C@@H](CCCCCCCCCCC)OC(=O)CCCCC)OC(=O)CCCCC (some centres undefined)		10				> 10000			
CCCCCCCCCCCC(=O)O[C@H](CCCCCCCCCCC)CC(=O)NC(CO[C@@H]1OC(CO)[C@H](OP(=O)(O)O)C(OC(=O)C[C@@H](CCCCCCCCCCC)OC(=O)CCCCCCCCCCC)[C@@H]1NC(=O)C[C@@H](CCCCCCCCCCC)OC(=O)CCCCCCCCCCC)C(=O)O (some centres undefined)		<2.5				0.9 (≈ 0.572 nM)		2	3.6
CCCCCCCCCCCCCC(=O)O[C@H](CCCCCCCCCCC)CC(=O)NC(CO[C@@H]1OC(CO)[C@H](OP(=O)(O)O)C(OC(=O)C[C@@H](CCCCCCCCCCC)OC(=O)CCCCCCCCCCCCC)[C@@H]1NC(=O)C[C@@H](CCCCCCCCCCC)OC(=O)CCCCCCCCCCCCC)C(N)=O (some centres undefined)		10				20 (≈ 12.1 nM)		0.9	1.1
CCCCCCCCCCCCCC(=O)O[C@H](CCCCCCCCCCC)CC(=O)NCCO[C@@H]1OC(CO)[C@H](OP(=O)(O)O)C(OC(=O)C[C@@H](CCCCCCCCCCC)OC(=O)CCCCCCCCCCCCC)[C@@H]1NC(=O)C[C@@H](CCCCCCCCCCC)OC(=O)CCCCCCCCCCCCC (some centres undefined)		10		59		100 (≈ 62 nM)		0.3	0.3
CCCCCCCCCCCCCC(=O)O[C@H](CCCCCCCCCCC)CC(=O)NCCCCCCCCO[C@@H]1OC(CO)[C@H](OP(=O)(O)O)C(OC(=O)C[C@@H](CCCCCCCCCCC)OC(=O)CCCCCCCCCCCCC)[C@@H]1NC(=O)C[C@@H](CCCCCCCCCCC)OC(=O)CCCCCCCCCCCCC (some centres undefined)		>10				> 10000			
CCCCCCCCCCC[C@H](CC(=O)NC(CO[C@@H]1OC(CO)[C@H](OP(=O)(O)O)C(OC(=O)C[C@@H](CCCCCCCCCCC)OC(=O)CCCCCCC)[C@@H]1NC(=O)C[C@@H](CCCCCCCCCCC)OC(=O)CCCCCCC)C(=O)O)OC(=O)CCCCCCC (some centres undefined)		<2.5				33 (≈ 23.5 nM)			
CCCCCCCCCCCCCC(=O)O[C@H](CCCCCCCCCCC)CC(=O)NCCCCCCO[C@@H]1OC(CO)[C@H](OP(=O)(O)O)C(OC(=O)C[C@@H](CCCCCCCCCCC)OC(=O)CCCCCCCCCCCCC)[C@@H]1NC(=O)C[C@@H](CCCCCCCCCCC)OC(=O)CCCCCCCCCCCCC (some centres undefined)		>10				160 (≈ 95.9 nM)			
CCCCCCCCCCCCCC(=O)O[C@H](CCCCCCCCCCC)CC(=O)NCCCO[C@@H]1OC(CO)[C@H](OP(=O)(O)O)C(OC(=O)C[C@@H](CCCCCCCCCCC)OC(=O)CCCCCCCCCCCCC)[C@@H]1NC(=O)C[C@@H](CCCCCCCCCCC)OC(=O)CCCCCCCCCCCCC (some centres undefined)	2.2	10	6.1	38	4.7	8 (≈ 4.92 nM)	5.8	3.5	2.3
CCCCCCCCCCC[C@H](CC(=O)NC(CO[C@@H]1OC(CO)[C@H](OP(=O)(O)O)C(OC(=O)C[C@@H](CCCCCCCCCCC)OC(=O)CCCCCCCCC)[C@@H]1NC(=O)C[C@@H](CCCCCCCCCCC)OC(=O)CCCCCCCCC)C(N)=O)OC(=O)CCCCCCCCC (some centres undefined)	2.6	10	3.3	65	8.9	0.3 (≈ 0.202 nM)	1.7	6.2	3.5
CCCCCCCCCCCCCC(=O)O[C@H](CCCCCCCCCCC)CC(=O)NCCCCO[C@@H]1OC(CO)[C@H](OP(=O)(O)O)C(OC(=O)C[C@@H](CCCCCCCCCCC)OC(=O)CCCCCCCCCCCCC)[C@@H]1NC(=O)C[C@@H](CCCCCCCCCCC)OC(=O)CCCCCCCCCCCCC (some centres undefined)		10		58		51 (≈ 31.1 nM)		0.3	1
